A short description of data set [1]: Cytotoxicity against […] cells assessed as reduction in cell viability after 48 hrs by MTT assay. In kind it is functional, cell-based. Conditions: 4T1, 48 h. A digest of the protocol:
(§1)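 Cells grown in DMEM or MEM with 10% FBS at 37 °C, 5% CO2. Seeded at 1×10^4 cells/well, incubated 48 h, then exposed to compound for 48 h with vehicle control. MTT (5 mg/mL stock) added for 4 h; formazan dissolved in DMSO, absorbance read at 570 nm. Preliminary screen at 50 µM. Compounds giving >50% inhibition were tested for dose-response curves; IC50 derived by linear regression of % inhibition versus concentration. Mean of three independent experiments in triplicate.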
Background: Formazan colour is commonly taken as a measure of viable cells.

Data set [2] concerns MDA-MB-231. The experiment in a line: Induction of apoptosis in human MDA-MB-231 cells assessed as loss of mitochondrial membrane potential after 24 hrs by rhodamine-123 -based spectrofluorometric analysis. In kind it is functional, cell-based. In outline:
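MDA-MB-231 seeded at 5×10^5 cells/mL and allowed to adhere overnight, then treated at 1, 2 or 4 µM for 24 h. Cells collected by trypsin, washed, and stained with rhodamine-123 (10 µg/mL) in PBS for 30 min at room temperature. Cells washed twice and fluorescence read at excitation 480 nm, emission 530 nm. Mean ± SD of three independent experiments in triplicate.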

Data set [3] concerns MDA-MB-231. In words: Induction of apoptosis in human MDA-MB-231 cells assessed as loss of mitochondrial membrane potential at 2 uM after 24 hrs by rhodamine-123 -based spectrofluorometric analysis relative to control. It is filed as functional. In outline: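 MDA-MB-231 cells were plated at 5×10^5 cells/mL in 6-well plates, left to adhere overnight, then treated 24 h at 1, 2 and 4 μM. Cells were trypsinized, washed in PBS and loaded with rhodamine-123 (10 μg/mL) in PBS for 30 min at room temperature. After two PBS washes, fluorescence was read by spectrofluorometer (ex 480/em 530 nm). Loss is expressed against control; three independent experiments in triplicate.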

The test system of data set [4] is MDA-MB-231. The experiment in a line: Induction of apoptosis in human MDA-MB-231 cells assessed as formation of condensed nuclei at 1 to 4 uM after 24 hrs by DAPI dye-based fluorescent microscopic analysis. In kind it is functional, cell-based. In outline: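 MDA-MB-231 grown at 1×10^6 cells/well in 6-well plates and treated at 1.0, 2.0 or 4.0 µM for 24 h, with untreated controls. Cells washed twice with PBS, fixed in 4% paraformaldehyde and stained with 10 µg/mL DAPI. Nuclei examined by fluorescence microscopy (excitation 359 nm, emission 461 nm) at 200×.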

Data set [5] is described as follows: Selectivity ratio of IC50 for human MCF10A cells to IC50 for […] cells. It is filed as ADME, cell-based, MCF-10A. The settings on record: MCF10A cells versus 4TI cells, read-out: Ratio IC50.
Data set [6] in a line: Cytotoxicity against human MCF7 cells assessed as reduction in cell viability after 48 hrs by MTT assay. In kind it is functional, cell-based. The settings on record: MCF7, 48 h. A digest of the protocol:
as §1

For data set [7], the system named is MDA-MB-231. In words: Induction of apoptosis in human MDA-MB-231 cells assessed as increase in cleaved PARP expression after 24 hrs by Western blot analysis. It is filed as functional, cell-based. In outline:
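MDA-MB-231 treated at 1, 2 or 4 µM for 24 h. Whole-cell extracts prepared in RIPA buffer. Blots probed with rabbit anti-caspase-3, anti-Bcl2 and anti-β-actin (1:1000) and anti-Bax (1:500), then HRP secondaries and ECL detection. Membranes stripped and reprobed. Bands quantified by densitometry as fold change versus control. Mean ± SEM, n=3.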
For orientation: Immunoblotting shows a protein as a band on a membrane.

The nature of data set [8]: Cytotoxicity against human PC3 cells assessed as growth inhibition at 50 uM after 48 hrs by MTT assay relative to control. It is filed as functional. Conditions: PC-3, 48 h, read-out: GI. A digest of the protocol: as §1
The nature of data set [9]: Cytotoxicity against human BT549 cells assessed as reduction in cell viability after 48 hrs by MTT assay. In kind it is functional, cell-based. Conditions: BT-549, 48 h. A digest of the protocol:
as §1

A short description of data set [10]: Cytotoxicity against human MDA-MB-231 cells assessed as growth inhibition at 50 uM after 48 hrs by MTT assay relative to control. In kind it is functional. Conditions: MDA-MB-231, 48 h, read-out: GI. A digest of the protocol:
as §1

A short description of data set [11]: Cell cycle arrest in human MDA-MB-231 cells assessed as accumulation at G2/M phase at 1 uM after 24 hrs by propidium iodide staining based FACS analysis (reference value: 26 %). In kind it is functional. A digest of the protocol: (§2)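 MDA-MB-231 at 1×10^6 cells/well treated with 1, 2 or 4 µM for 24 h, with a DMSO control. Cells harvested by trypsin, washed with PBS and fixed in 70% ethanol for 30 min at 4 °C. Stained 15 min at room temperature in the dark with PI buffer containing Triton X and DNase-free RNase A. Analysed by flow cytometry; G0/G1, S and G2/M fractions quantified.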
On the technique in general: A flow cytometer gives signals particle by particle.

In data set [12] the test system is MDA-MB-231. In words: Induction of apoptosis in human MDA-MB-231 cells assessed as late apoptotic cells at 4 uM after 24 hrs by Annexin V-FITC/propidium iodide-staining based FACS analysis (reference value: 3.6 %). In kind it is functional.
Data set [13] deals with MDA-MB-231. In words: Induction of apoptosis in human MDA-MB-231 cells assessed as viable cells at 4 uM after 24 hrs by Annexin V-FITC/propidium iodide-staining based FACS analysis (reference value: 89.5 %). It is filed as functional. Conditions: MDA-MB-231, 24 h, read-out: Activity.
Data set [14] in a line: Cell cycle arrest in human MDA-MB-231 cells assessed as accumulation at G2/M phase at 4 uM after 24 hrs by propidium iodide staining based FACS analysis (reference value: 26 %). It is filed as functional. In outline:
as §2

Data set [15] is described as follows: Cytotoxicity against human A549 cells assessed as reduction in cell viability after 48 hrs by MTT assay. It is filed as functional, cell-based. Conditions: A549, 48 h. A digest of the protocol: as §1
For data set [16], the system named is MDA-MB-231. In words: Induction of apoptosis in human MDA-MB-231 cells assessed as reduction in viable cells at 1 to 4 uM after 24 hrs by phase contrast microscopic analysis. It is filed as functional, cell-based. In outline: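 MDA-MB-231 cells were exposed for 24 h to 1, 2 and 4 μM beside a control. Morphology (shrinkage, deformation, number of viable cells) was examined and photographed by phase contrast microscopy.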

The nature of data set [17]: Cytotoxicity against […] cells assessed as growth inhibition at 50 uM after 48 hrs by MTT assay relative to control. In kind it is functional. Conditions: Mus musculus, 4T1, 48 h; read-out: GI. In outline: as §1
A short description of data set [18]: Selectivity ratio of IC50 for human MCF10A cells to IC50 for human DU145 cells. In kind it is ADME, cell-based, MCF-10A. The settings on record: MCF10A cells versus DU145 cells, read-out: Ratio IC50.
For data set [19], the system named is MDA-MB-231. The experiment in a line: Induction of apoptosis in human MDA-MB-231 cells assessed as formation of condensed chromatin at 1 uM after 24 hrs by AO/EB-dual staining based fluorescent microscopic analysis. It is filed as functional, cell-based. A digest of the protocol:
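MDA-MB-231 plated at 1×10^6 cells/mL and treated at 1, 2 or 4 µM, with a DMSO control. Incubation time is given as 48 h in the methods and 24 h in the figure legend. AO and EB added at 10 µg/mL each. Cells viewed within 10 min by fluorescence microscopy (excitation 488 nm, emission 550 nm) at 200×.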

A short description of data set [20]: Cell cycle arrest in human MDA-MB-231 cells assessed as accumulation at S phase at 4 uM after 24 hrs by propidium iodide staining based FACS analysis (reference value: 24.6 %). It is filed as functional. A digest of the protocol:
as §2

A short description of data set [21]: Cytotoxicity against HGC cells assessed as reduction in cell viability after 48 hrs by MTT assay. In kind it is functional, cell-based. The settings on record: Homo sapiens. In outline: as §1
The nature of data set [22]: Cell cycle arrest in human MDA-MB-231 cells assessed as accumulation at G0/G1 phase at 2 uM after 24 hrs by propidium iodide staining based FACS analysis (reference value: 50.4 %). In kind it is functional. In outline: as §2

This is an account of results in ChEMBL document CHEMBL3865824, “New (E)-1-alkyl-1H-benzo[d]imidazol-2-yl)methylene)indolin-2-ones: Synthesis, in vitro cytotoxicity evaluation and apoptosis inducing studies” (Eur J Med Chem, 2016).

Active and inactive are the calls of the source. The rule behind the calls is not given here. Where only a bound is given, the exact number is not on record here.

Take `CC(C)n1c(/C=C2/C(=O)Nc3ccc(Br)cc32)nc2ccccc21`: the IC50 in data set [1] worked out at 5.96 µM; in data set [6], 14.9 µM; in data set [9], 13.7 µM; in data set [15], 8.63 µM; in [21], 12.4 µM. In addition, the Activity entry was “Dose-dependent effect” with MDA-MB-231 [2]; 32.5% in the data set with MDA-MB-231 [3]; “Dose-dependent effect” in the data set with MDA-MB-231 [7]; 21.8% in data set [11]; 7.1% with MDA-MB-231 [12]; 14.8% in data set [14]. For the same compound, the Activity in [20] is 11.3%; in data set [22], 64.3%. The outcome with MDA-MB-231 [4], in the data set on MDA-MB-231 [16] and in the data set with MDA-MB-231 [19] was Active. Moreover, the values for the selectivity ratio in [5] and in data set [18] were 9.5 and 8, respectively. Further, the inhibition of growth at 50 µM in data set [8], in data set [10] and in [17] was more than 50% in each case. For the same compound, the viability at 4 µM with MDA-MB-231 [13] was found to be 65.3%.

By IC50 is commonly meant the concentration that gives 50% inhibition.
